Laboratory results as given in ChEMBL document CHEMBL1159001, “Isolation, purification, and cytotoxicity of 5-methoxypodophyllotoxin, a lignan from a root culture of Linum flavum” (1992).
In brackets after ≈: the same amount, converted by molar mass.

How the values were obtained:
[1] = Cytotoxicity against mouse EAT cells after 4 days by trypan blue assay; type: functional; settings: 96 h, read-out: ED50 (the source's name)
How it was run: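 Murine Ehrlich ascites tumor cells grown in suspension in RPMI 1640 with 10% fetal calf serum, streptomycin and penicillin G (doubling time 12–14 h). Exponential-phase cells, viability >95% by trypan blue. Lignans came from 0.5 or 5 mM 96% EtOH stocks, in 24 twofold dilutions. 2000 viable cells/well, incubated 4 days at 37°, 5% CO2. Sedimented pellet diameters were compared visually with untreated wells, and ED50 derived as 50% growth inhibition.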

HeLa = experiment: Cytotoxicity against human HeLa cells after 4 days by trypan blue assay; type: functional; settings: 96 h, read-out: ED50 (the source's name)
How it was run: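 HeLa cells cultured in Joklik's MEM with 10% fetal calf serum, streptomycin and penicillin G (doubling time ca. 24 h). Exponentially growing cells with >95% trypan-blue viability. Lignans were taken from 0.5 or 5 mM stocks in 96% EtOH, and 24 twofold dilutions were made in medium. 2000 cells/well, 4 days at 37°, 5% CO2. Growth was scored visually by pellet diameter against untreated controls, and ED50 (50% growth inhibition) calculated.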

Compound	EC50 [1] [µg/mL]	EC50 (HeLa) [µg/mL]
COc1cc([C@@H]2c3cc4c(c(OC)c3[C@H](O)[C@H]3COC(=O)[C@H]23)OCO4)cc(OC)c1OC	32 (≈ 72 µM)	22 (≈ 49.5 µM)
COc1cc([C@@H]2c3cc4c(cc3[C@H](O[C@@H]3O[C@H](CO)[C@@H](O)[C@H](O)[C@H]3O)[C@H]3COC(=O)[C@H]23)OCO4)cc(OC)c1OC	30 (≈ 52 µM)	21.8 (≈ 37.8 µM)
COc1cc([C@@H]2c3cc4c(cc3[C@@H](O[C@@H]3O[C@@H]5CO[C@@H](C)O[C@H]5[C@H](O)[C@H]3O)[C@H]3COC(=O)[C@H]23)OCO4)cc(OC)c1O [ETOPOSIDE]	1.1 (≈ 1.87 µM)	7.9 (≈ 13.4 µM)
COc1cc([C@@H]2c3cc4c(cc3[C@H](O)[C@H]3COC(=O)[C@H]23)OCO4)cc(OC)c1OC [PODOFILOX]	42.8 (≈ 103 µM)	20.5 (≈ 49.5 µM)
COc1cc([C@@H]2c3cc4c(cc3[C@@H](O[C@@H]3O[C@@H]5CO[C@@H](c6cccs6)O[C@H]5[C@H](O)[C@H]3O)[C@H]3COC(=O)[C@H]23)OCO4)cc(OC)c1O [TENIPOSIDE]	0.06 (≈ 0.0914 µM)	0.3 (≈ 0.457 µM)
